From article PMC5788303 (Journal of medicinal chemistry, 2017)
Values belong to the compound of their own block, whether it stands above or below them.

Experiments:
native KA receptors = test: Radioligand binding at native KA receptors; details: [3H]KA, rat synaptosomes
Summary of the method: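 Native kainate receptors in rat brain synaptosomes were labelled with [3H]KA, and displacement by the test compound was measured. IC50 and Ki values were derived from the binding data.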

native AMPA receptors = test: Radioligand binding at native AMPA receptors; details: read-out: AMPA IC50; [3H]AMPA, rat synaptosomes
Summary of the method: (§1)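 Native receptors in rat brain synaptosomes: AMPA labelled with [3H]AMPA, KA with [3H]KA, NMDA with [3H]CGP-39653. Recombinant homomeric rat GluK1-3 labelled with [3H]KA. IC50 and Ki values derived from displacement data.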

iGluRs = test: Binding affinity at iGluRs; set-up: species or system rat; details: native iGluRs and homomeric GluK1-3
Summary of the method: as §1

[1] = In situ mouse brain perfusion; format: in vivo
Summary of the method: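 Adult male mice, 25 ± 5 g, anaesthetised with i.p. ketamine 120 mg/kg plus xylazine. Right external carotid ligated; right common carotid cannulated with a 100 IU/mL heparin-filled catheter. Perfused with 100 μM test compound at 37 °C and 2.5 mL/min for 60 s, then washed 2 s with 4 °C drug-free buffer. Brain level measured (detection limit 5 pmol/g).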

native NMDA receptors = test: Radioligand binding at native NMDA receptors; set-up: species or system rat; details: compared with 1l / 1n
mouse HCC cells = test: Anti-proliferative activity in vitro; format: cell-based; details: 72 h
Summary of the method: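 Mouse Nras-driven p53−/− HCC cells in DMEM with 2 mM L-glutamine, 10% heat-inactivated FBS and penicillin/streptomycin. Cells seeded at 2×10^4/well on collagen-coated plates and used one day later. Test compound given at 0.1–200 μM, or at 1, 2.5, 5 and 10 μM with or without a 100 μM second test compound, for 72 h with daily medium change. Viability read by resazurin fluorescence (ex 560/em 590 nm). IC50 by nonlinear regression, mean ± SEM.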

GluN1/GluN2A = GluN1/GluN2A (Rattus norvegicus, UniProt Q00959); test: Two-electrode voltage-clamp electrophysiology, Xenopus oocytes, GluN1/GluN2A; format: biochemical; details: 100 μM glycine and 10 μM Glu
Sequence of GluN1/GluN2A (Q00959 23-1464, other chains not shown): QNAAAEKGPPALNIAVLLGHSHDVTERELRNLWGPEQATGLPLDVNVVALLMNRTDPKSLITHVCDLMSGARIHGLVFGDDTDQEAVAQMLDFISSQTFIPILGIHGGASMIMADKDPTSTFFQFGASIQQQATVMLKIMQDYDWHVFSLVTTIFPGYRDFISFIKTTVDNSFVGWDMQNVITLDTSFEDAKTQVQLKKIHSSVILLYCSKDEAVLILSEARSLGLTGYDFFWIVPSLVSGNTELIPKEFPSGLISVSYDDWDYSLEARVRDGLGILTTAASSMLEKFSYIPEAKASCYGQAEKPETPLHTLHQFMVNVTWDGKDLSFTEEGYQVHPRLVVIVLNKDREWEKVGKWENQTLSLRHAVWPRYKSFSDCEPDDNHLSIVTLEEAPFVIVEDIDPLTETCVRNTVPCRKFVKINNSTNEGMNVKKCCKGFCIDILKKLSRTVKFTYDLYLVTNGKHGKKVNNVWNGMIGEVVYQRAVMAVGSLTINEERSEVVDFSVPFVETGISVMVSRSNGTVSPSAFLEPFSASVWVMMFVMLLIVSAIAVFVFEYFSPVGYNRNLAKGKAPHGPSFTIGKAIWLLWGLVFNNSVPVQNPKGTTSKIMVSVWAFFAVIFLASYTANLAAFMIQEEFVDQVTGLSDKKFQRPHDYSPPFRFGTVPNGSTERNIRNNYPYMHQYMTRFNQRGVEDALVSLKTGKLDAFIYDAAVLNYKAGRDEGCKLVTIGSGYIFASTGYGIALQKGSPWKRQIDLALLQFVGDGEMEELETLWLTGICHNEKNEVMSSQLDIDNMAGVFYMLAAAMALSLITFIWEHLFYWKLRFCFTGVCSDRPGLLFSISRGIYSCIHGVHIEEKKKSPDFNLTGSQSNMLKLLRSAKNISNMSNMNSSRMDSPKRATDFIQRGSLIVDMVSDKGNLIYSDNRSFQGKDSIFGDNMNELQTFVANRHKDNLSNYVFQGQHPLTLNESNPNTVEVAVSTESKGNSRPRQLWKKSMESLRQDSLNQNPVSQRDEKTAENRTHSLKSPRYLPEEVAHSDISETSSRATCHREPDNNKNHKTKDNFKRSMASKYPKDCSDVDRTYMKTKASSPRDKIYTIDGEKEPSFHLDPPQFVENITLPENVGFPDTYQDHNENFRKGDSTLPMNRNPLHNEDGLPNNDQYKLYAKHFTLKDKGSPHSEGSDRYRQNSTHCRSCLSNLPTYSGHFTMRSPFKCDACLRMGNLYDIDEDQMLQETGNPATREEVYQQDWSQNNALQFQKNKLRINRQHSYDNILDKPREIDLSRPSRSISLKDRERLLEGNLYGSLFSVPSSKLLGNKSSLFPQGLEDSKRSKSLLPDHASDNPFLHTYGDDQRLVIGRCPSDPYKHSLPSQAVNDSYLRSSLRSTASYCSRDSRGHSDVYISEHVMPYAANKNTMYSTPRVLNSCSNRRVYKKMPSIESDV
Summary of the method: (§2)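 Rat GluN1 and GluN2A-D cRNAs injected 1:2 into Xenopus oocytes, held at 18 °C in Barth's solution. Recorded at room temperature 2–6 days later in 90 mM NaCl, 1 mM KCl, 10 mM HEPES, 0.5 mM BaCl2, 0.01 mM EDTA (pH 7.4), −40 mV. Currents evoked by 100 μM glycine plus Glu: 10 μM (2A), 3 μM (2B, 2C), 1 μM (2D). Per-oocyte Hill fits, mean ± SEM.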

Abcb1 (Pgp) = test: Transporter protein expression by SRM/MRM LC-MS/MS, Abcb1; format: cell-based, mouse; details: 10 μM, 48 h, HCC cell crude membrane fraction
GluN1/GluN2C = GluN1/GluN2C (Rattus norvegicus, UniProt Q00961); test: Two-electrode voltage-clamp electrophysiology, Xenopus oocytes, GluN1/GluN2C; format: biochemical; details: 100 μM glycine and 3 μM Glu
Sequence of GluN1/GluN2C (Q00961 20-1237, other chains not shown): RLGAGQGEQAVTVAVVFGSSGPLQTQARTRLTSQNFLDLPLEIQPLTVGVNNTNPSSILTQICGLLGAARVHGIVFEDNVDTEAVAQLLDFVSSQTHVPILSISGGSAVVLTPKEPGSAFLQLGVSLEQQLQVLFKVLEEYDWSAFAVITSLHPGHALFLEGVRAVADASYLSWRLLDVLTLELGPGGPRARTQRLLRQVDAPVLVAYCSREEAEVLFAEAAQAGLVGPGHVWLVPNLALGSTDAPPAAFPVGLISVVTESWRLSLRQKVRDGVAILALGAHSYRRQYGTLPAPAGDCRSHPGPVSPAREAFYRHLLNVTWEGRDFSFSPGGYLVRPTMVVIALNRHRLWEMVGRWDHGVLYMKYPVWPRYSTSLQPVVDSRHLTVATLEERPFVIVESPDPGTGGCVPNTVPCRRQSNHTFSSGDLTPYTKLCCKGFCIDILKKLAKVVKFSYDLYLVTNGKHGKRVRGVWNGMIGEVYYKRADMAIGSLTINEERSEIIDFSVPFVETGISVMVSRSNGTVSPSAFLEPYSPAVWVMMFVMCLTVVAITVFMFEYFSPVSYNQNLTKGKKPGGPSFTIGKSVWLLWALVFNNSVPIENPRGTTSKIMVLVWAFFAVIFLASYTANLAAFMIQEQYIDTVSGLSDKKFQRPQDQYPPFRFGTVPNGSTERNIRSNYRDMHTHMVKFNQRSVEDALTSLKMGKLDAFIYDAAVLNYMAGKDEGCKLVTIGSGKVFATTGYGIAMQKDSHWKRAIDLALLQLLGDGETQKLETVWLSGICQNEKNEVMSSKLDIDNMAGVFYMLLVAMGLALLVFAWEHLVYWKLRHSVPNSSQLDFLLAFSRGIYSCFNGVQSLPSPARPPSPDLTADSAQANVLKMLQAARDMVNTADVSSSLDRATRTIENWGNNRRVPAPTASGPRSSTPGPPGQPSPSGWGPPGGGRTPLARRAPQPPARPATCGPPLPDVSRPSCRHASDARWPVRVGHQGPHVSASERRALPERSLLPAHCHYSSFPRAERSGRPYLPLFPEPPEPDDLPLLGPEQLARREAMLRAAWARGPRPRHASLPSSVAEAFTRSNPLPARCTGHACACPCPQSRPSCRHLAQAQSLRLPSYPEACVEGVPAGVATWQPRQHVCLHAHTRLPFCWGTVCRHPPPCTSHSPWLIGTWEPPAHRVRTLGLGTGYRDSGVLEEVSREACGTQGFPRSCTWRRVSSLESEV
Summary of the method: as §2

Slc7a5 (Lat1) = test: Transporter protein expression by SRM/MRM LC-MS/MS, Slc7a5; format: cell-based, mouse; details: 10 μM, 48 h, HCC cell crude membrane fraction
Abcc4 (Mrp4) = test: Transporter protein expression by SRM/MRM LC-MS/MS, Abcc4; format: cell-based, mouse; details: 10 μM, 48 h, HCC cell crude membrane fraction
Slc2a1 (Glut1) = test: Transporter protein expression by SRM/MRM LC-MS/MS, Slc2a1; format: cell-based, mouse; details: 10 μM, 48 h, HCC cell crude membrane fraction
[2] = test system: NMDA receptors in murine HCC cells; test: Calcium imaging of NMDA-induced Ca2+ transients in murine HCC cells; format: cell-based, mouse; details: 150 μM NMDA
GluN1/GluN2B = GluN1/GluN2B (Rattus norvegicus, UniProt Q00960); test: Two-electrode voltage-clamp electrophysiology, Xenopus oocytes, GluN1/GluN2B; format: biochemical; details: 100 μM glycine and 3 μM Glu
Summary of the method: as §2

GluN1/GluN2D = GluN1/GluN2D (Rattus norvegicus, UniProt Q62645); test: Two-electrode voltage-clamp electrophysiology, Xenopus oocytes, GluN1/GluN2D; format: biochemical; details: 100 μM glycine and 1 μM Glu
Sequence of GluN1/GluN2D (Q62645 28-1323, other chains not shown): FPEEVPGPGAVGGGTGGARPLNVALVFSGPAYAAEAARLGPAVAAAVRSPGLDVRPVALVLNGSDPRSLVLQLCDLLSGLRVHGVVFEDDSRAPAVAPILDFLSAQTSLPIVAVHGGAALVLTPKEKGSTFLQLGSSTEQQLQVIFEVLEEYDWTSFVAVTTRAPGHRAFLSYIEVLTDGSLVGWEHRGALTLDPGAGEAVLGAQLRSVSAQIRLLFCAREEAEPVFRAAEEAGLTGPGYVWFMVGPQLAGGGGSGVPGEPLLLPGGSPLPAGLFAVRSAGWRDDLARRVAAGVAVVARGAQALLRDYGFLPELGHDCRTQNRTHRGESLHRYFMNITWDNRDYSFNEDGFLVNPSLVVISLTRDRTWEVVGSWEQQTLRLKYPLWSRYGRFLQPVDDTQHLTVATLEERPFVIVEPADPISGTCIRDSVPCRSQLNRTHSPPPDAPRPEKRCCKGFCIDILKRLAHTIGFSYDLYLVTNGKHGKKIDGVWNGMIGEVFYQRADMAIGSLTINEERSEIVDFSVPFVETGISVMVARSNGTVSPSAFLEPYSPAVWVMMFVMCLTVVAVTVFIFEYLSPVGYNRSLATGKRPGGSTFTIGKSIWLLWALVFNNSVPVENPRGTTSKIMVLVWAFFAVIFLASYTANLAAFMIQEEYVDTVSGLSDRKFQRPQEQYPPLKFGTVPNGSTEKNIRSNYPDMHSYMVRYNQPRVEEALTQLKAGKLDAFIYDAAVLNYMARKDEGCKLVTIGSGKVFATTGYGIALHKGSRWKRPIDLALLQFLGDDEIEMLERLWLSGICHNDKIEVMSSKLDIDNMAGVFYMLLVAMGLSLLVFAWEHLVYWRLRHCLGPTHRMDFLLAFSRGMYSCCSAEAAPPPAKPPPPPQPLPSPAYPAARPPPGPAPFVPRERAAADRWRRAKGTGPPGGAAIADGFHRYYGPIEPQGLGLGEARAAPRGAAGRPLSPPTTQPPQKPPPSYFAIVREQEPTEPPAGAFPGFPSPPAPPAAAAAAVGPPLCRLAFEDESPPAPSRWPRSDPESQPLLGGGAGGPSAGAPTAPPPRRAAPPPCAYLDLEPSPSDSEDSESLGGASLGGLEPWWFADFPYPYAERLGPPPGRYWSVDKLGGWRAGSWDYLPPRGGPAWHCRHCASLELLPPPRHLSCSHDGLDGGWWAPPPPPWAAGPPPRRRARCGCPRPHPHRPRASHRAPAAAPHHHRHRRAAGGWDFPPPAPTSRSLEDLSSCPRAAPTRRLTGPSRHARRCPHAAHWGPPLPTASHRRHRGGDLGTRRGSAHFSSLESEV
Summary of the method: as §2

[3] = In vivo pharmacokinetics in mice, 10 mg/kg i.p.; set-up: species or system mouse
Abcg2 (Bcrp) = test: Transporter protein expression by SRM/MRM LC-MS/MS, Abcg2; format: cell-based, mouse; details: 10 μM, 48 h, HCC cell crude membrane fraction
Abcc2 (Mrp2) = test: Transporter protein expression by SRM/MRM LC-MS/MS, Abcc2; format: cell-based, mouse; details: 10 μM, HCC cell crude membrane fraction

Compound: Cl.O=C(O)[C@H]1NCC[C@@H]1c1cccc(Cl)c1 [1d, (2S,3R)-2-Carboxy-3-(3-chlorophenyl)pyrrolidin-1-ium chloride]
KA IC50 (native KA receptors): >100 µM
IC50 (native AMPA receptors): > 100 µM

Compound: Cl.Cl.Nc1cccc([C@H]2CCN[C@@H]2C(=O)O)c1 [1f, (2S,3R)-3-(3-Aminophenyl)pyrrolidine-2-carboxylic acid dihydrochloride]
KA IC50 (native KA receptors): >100 µM
IC50 (native AMPA receptors): > 100 µM

Compound: O=C(O)c1cccc([C@H]2CCN[C@@H]2C(=O)O)c1 [1a, (2S,3R)-3-(3-Carboxyphenyl)pyrrolidine-2-Carboxylic Acid]
BBB penetration ([1]; mouse in situ brain perfusion): does not penetrate the BBB

Compound: Cc1ccc([C@H]2CCN[C@@H]2C(=O)O)cc1C(=O)O.Cl [1m, (2S,3R)-3-(3-Carboxy-4-methylphenyl)pyrrolidine-2-carboxylic acid hydrochloride]
KA IC50 (native KA receptors): >100 µM
IC50 (native AMPA receptors): > 100 µM
drop in binding affinity for native NMDA receptors (native NMDA receptors): 30 fold

Compound: Cl.O=C(O)[C@H]1NCC[C@@H]1c1cccc(C(F)(F)F)c1 [1e, (2S,3R)-2-Carboxy-3-(3-(trifluoromethyl)phenyl)pyrrolidin-1-ium chloride]
KA IC50 (native KA receptors): >100 µM
IC50 (native AMPA receptors): > 100 µM

Compound: Cl.O=C(O)c1cc([C@H]2CCN[C@@H]2C(=O)O)ccc1Cl [1l, (2S,3R)-3-(3-Carboxy-4-chlorophenyl)pyrrolidine-2-carboxylic acid hydrochloride]
nH (Hillslope) (GluN1/GluN2A): 1.3
Abcb1 (Pgp) protein expression level (Abcb1 (Pgp)): 0.39± 0.06 fmol/μg of total protein
nH (Hillslope) (GluN1/GluN2C): 1.0
Slc7a5 (Lat1) protein expression level (Slc7a5 (Lat1)): 5.72± 1.61 fmol/μg of total protein
Abcc4 (Mrp4) protein expression level (Abcc4 (Mrp4)): 0.27 ± 0.04 fmol/μg of total protein
Slc2a1 (Glut1) protein expression level (Slc2a1 (Glut1)): 13.2± 0.53 fmol/μg of total protein
inhibition of NMDA-induced intracellular Ca2+ transients ([2]; compound at 25 and 41 μM): inhibit NMDA activation significantly
KA IC50 (native KA receptors): >100 µM
nH (Hillslope) (GluN1/GluN2B): 1.3
brain concentration following perfusion ([1]; perfusion with 100 μM of the compound, detection limit of analytical method): < 5 pmol/g
IC50 (native AMPA receptors): > 100 µM
nH (Hillslope) (GluN1/GluN2D): 1.3
changes in the behavior of the mice after injection ([3]; 10 mg/kg i.p.): no observable changes in the behavior
brain concentration ([3]; 30 min after 10 mg/kg i.p.): 0.3 nmol/g
brain concentration ([3]; 60 min after 10 mg/kg i.p.): 0.1 nmol/g
Abcg2 (Bcrp) protein expression level (Abcg2 (Bcrp)): 1.24± 0.13 fmol/μg of total protein
Abcc2 protein expression (Abcc2 (Mrp2)): below the lower limit of quantification

Compound: Cl.N#Cc1cccc([C@H]2CCN[C@@H]2C(=O)O)c1 [1g, (2S,3R)-3-(3-Cyanophenyl)pyrrolidine-2-carboxylic acid hydrochloride]
KA IC50 (native KA receptors): >100 µM
IC50 (native AMPA receptors): > 100 µM

Compound: N[C@H](CCCP(=O)(O)O)C(=O)O [D-AP5, reference compound]
inhibition of NMDA-induced intracellular Ca2+ transients ([2]; compound at 20 μM): inhibit NMDA activation significantly

The next lines start with results.

IC50 (native AMPA receptors): > 100 µM
Compound: O=C(O)c1cc([C@H]2CCN[C@@H]2C(=O)O)ccc1F [1k, (2S,3R)-2-Carboxy-3-(3-carboxy-4-fluorophenyl)pyrrolidin-1-ium chloride]

IC50 or Ki at the iGluRs (iGluRs): > 100 µM
KA IC50 (native KA receptors): >100 µM
IC50 (native AMPA receptors): > 100 µM
Compound: Cl.O=C(O)[C@H]1NCC[C@@H]1c1cccc(B(O)O)c1 [1i, (2S,3R)-3-(3-Boronophenyl)pyrrolidine-2-carboxylic acid hydrochloride]

IC50 (mouse HCC cells; read-out: IC50 on HCC cell viability): 7.4 ± 1.7 µM
Compound: CNC(=O)c1cc(Oc2ccc(NC(=O)Nc3ccc(Cl)c(C(F)(F)F)c3)cc2)ccn1 [sorafenib]
viability at 1 µM (mouse HCC cells; read-out: cell viability): 88 ± 3%
viability at 2.5 µM (mouse HCC cells; read-out: cell viability): 82 ± 3%
viability at 5 µM (mouse HCC cells; read-out: cell viability): 72 ± 1%
viability at 10 µM (mouse HCC cells; read-out: cell viability): 31 ± 2%

KA IC50 (native KA receptors): >100 µM
IC50 (native AMPA receptors): > 100 µM
Compound: Cl.O=C(O)c1cc([C@H]2CCN[C@@H]2C(=O)O)ccc1Br [1n, (2S,3R)-3-(3-Carboxy-4-bromophenyl)pyrrolidine-2-carboxylic acid hydrochloride]

IC50 or Ki at the iGluRs (iGluRs): > 100 µM
KA IC50 (native KA receptors): >100 µM
IC50 (native AMPA receptors): > 100 µM
Compound: Cl.NC(=O)c1cccc([C@H]2CCN[C@@H]2C(=O)O)c1 [1h, (2S,3R)-3-(3-Carbamoylphenyl)-2-carboxypyrrolidin-1-ium chloride]

KA IC50 (native KA receptors): >100 µM
IC50 (native AMPA receptors): > 100 µM
Compound: O=C(O)[C@H]1NCC[C@@H]1c1ccc(O)c(O)c1 [1j, (2S,3R)-3-(3,4-Dihydroxyphenyl)pyrrolidine-2-carboxylic acid]
